This is an account of results in ChEMBL document CHEMBL3797027, “Potent anti-proliferative actions of a non-diuretic glucosamine derivative of ethacrynic acid” (Bioorg Med Chem Lett, 2016).

Molecules are shown by their SMILES. Active and inactive are the calls of the source. No cut-off for these calls is given here.

Test [1] concerns MDA-MB-231. The test can be described thus: Increase in PUMA protein expression in p53 mutant expressing human MDA-MB-231 cells at 10 to 40 uM by Western blot method. It counts as functional, cell-based. An outline of the steps: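 H1299 (p53-null), HCT116 (p53 wild type) and MDA-MB-231 (p53 mutant) cells were treated, then lysates were immunoblotted for p53, p21, PUMA and PARP. β-Actin served as loading control.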
Background: Immunoblotting shows a protein as a band on a membrane.

Test [2] can be described thus: Cytotoxic activity against human SF188 cells assessed as inhibition of cell proliferation incubated for 72 hrs by MTT assay. The following applies: SF-188, 72 h. The class given is functional, cell-based. Put shortly: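 MTT cell survival assay. IC50 is the concentration that inhibits tumour cell proliferation by 50%, read from cell survival curves. Values are given as mean ± SD of three independent experiments.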

The nature of test [3]: Potency index, ratio of IC50 for ethacrynic acid to IC50 for test compound for cytotoxic activity against human GBM10 cells assessed as inhibition of cell proliferation incubated for 72 hrs by MTT assay. The class given is functional. An outline of the steps:
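Index is the reference IC50 divided by the test IC50. Both IC50s were taken from MTT cell survival curves, each as mean ± SD of three independent experiments.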

Test [4] concerns MDA-MB-231. The test can be described thus: Induction of ROS generation in human MDA-MB-231 cells at 20 and 40 uM incubated for 3 hrs after pre-incubation with 3 mM NAC for 1 hr by DCFDA staining based flow cytometry. It counts as functional, cell-based. An outline of the steps:
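Cells were exposed for 3 h to compound, or to 25 µM H2O2 as positive control. Where indicated, 3 mM N-acetylcysteine was given 1 h before treatment. Pellets were stained with DCF-DA for 30 min, and intracellular ROS was read as fluorescence shift by flow cytometry against untreated controls.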
On the technique in general: Flow cytometry measures light scatter and fluorescence of single cells or particles in a stream.

The term IC50 denotes the concentration at which inhibition is half-maximal.

Turning to `C=C(CC)C(=O)c1ccc(OCC(=O)N[C@@H]2[C@@H](O)[C@H](O)[C@@H](CO)O[C@H]2O)c(Cl)c1Cl`, the outcome with MDA-MB-231 [1] was Active. Moreover, the IC50 in test [2] was found to be 12.3 µM. The “Ratio IC50” value in test [3] is on record as 3. Further, the result with MDA-MB-231 [4] was inactive.
